In PMC2810141 (Biochemistry, 2008):
“Also recorded” adds a separate entry of the source.

Assays:
human P4H [1] = molecular target: T1, human P4H (Homo sapiens, UniProt P13674); test: HPLC-based assay of P4H enzymatic activity; type: biochemical; conditions: for Product formation as substrate for P4H: HPLC (for Mtp also mass spectrometry), data not shown; for Substrate or Inhibitor: PEG-Gly–Tyr–Yaa–GlyOEt, 50 mM Tris–HCl pH 7.8, P4H 90 nM, α-ketoglutarate 500 μM; for Substrate or Inhibitor / kcat / Km / kcat/KM / kcat/KM relative to that of the Pro-containing peptide: HPLC-based assay; for Substrate or Inhibitor / kcat / Km / kcat/KM: 5 min, 30 °C; for kcat / Km / kcat/KM: pH 7.8, P4H 90 nM, substrate 0.05–3 mM, mean ± SE of three replicates; for kcat / Km: Michaelis–Menten fit
T1 sequence (P13674 18-534): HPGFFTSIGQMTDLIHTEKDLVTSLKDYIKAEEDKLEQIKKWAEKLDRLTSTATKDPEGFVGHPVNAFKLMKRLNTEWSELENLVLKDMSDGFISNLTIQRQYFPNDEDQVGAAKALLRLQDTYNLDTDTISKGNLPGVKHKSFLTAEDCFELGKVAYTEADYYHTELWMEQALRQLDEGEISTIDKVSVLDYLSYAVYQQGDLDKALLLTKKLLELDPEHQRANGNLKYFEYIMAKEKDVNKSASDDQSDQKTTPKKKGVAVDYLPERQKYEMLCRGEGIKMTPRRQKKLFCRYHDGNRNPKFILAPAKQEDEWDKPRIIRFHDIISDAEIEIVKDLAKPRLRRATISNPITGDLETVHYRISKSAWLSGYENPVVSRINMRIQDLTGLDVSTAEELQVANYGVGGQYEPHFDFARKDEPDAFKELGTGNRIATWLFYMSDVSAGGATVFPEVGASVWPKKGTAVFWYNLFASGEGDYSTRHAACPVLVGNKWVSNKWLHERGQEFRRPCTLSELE
T1 sequence (P07237 18-508 partner): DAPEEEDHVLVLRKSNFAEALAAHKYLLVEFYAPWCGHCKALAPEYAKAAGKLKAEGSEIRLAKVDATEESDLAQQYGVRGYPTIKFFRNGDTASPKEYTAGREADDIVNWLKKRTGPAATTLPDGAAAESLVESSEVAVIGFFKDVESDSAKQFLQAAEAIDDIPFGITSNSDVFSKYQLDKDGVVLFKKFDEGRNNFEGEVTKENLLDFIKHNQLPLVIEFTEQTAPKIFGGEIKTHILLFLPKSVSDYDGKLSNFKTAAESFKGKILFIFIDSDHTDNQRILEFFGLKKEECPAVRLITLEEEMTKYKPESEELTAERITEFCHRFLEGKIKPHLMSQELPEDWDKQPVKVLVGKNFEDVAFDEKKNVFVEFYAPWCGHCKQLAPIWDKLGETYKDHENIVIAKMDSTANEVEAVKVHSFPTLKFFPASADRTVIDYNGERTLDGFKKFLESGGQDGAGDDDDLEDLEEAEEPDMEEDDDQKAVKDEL
In short: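 Human P4H from a previously reported preparation at 90 nM, in 50 mM Tris–HCl pH 7.8 with BSA 1 mg/mL, catalase 100 μg/mL, DTT 100 μM, ascorbate 2 mM, FeSO4 50 μM and α-ketoglutarate 500 μM. Started with tetrapeptide (0.05–3 mM; ethanol stock), run 5 min at 30 °C, then boiled 60 s. Triplicates. C18 HPLC; substrate:product ratio from A214; Michaelis–Menten fit.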

human P4H [2] = molecular target: T1, human P4H; test: [14C]CO2-release assay from [1-14C]α-ketoglutarate; type: biochemical; conditions: substrate at 10% of KM; duplicate
In short: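 Release of [14C]CO2 from [1-14C]α-ketoglutarate. Component levels as in the HPLC assay, except P4H at 395 nM. Each peptide tested at 10% of its KM from the HPLC assay. Run in duplicate; the decarboxylation rate without peptide was subtracted. Rate (μM/min) expressed as % of the Pro-containing peptide.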

P4H = conditions: binds to the enzyme, not hydroxylated; ref [33]; cited from earlier work

| Substance | Product formation as substrate for P4H (human P4H [1]) | Substrate or Inhibitor (human P4H [1]) | kcat (human P4H [1]) | Km (human P4H [1]; SEM) | kcat (human P4H [1]; SEM) | kcat/KM (human P4H [1]) | kcat/KM relative to that for dansyl-Gly–Phe–Pro–GlyOEt (human P4H [1]; comparator value from ref [18]) | % of Pro (rate of CO2 release) (human P4H [2]) | kcat/KM relative to that of the Pro-containing peptide (human P4H [1]) | Inhibition of P4H enzymatic activity (P4H) |
| --- | --- | --- | --- | --- | --- | --- | --- | --- | --- | --- |
| Cbz-Gly–Tyr–Mtp–GlyOEt | No product was detected | Neither | – | – | – | – | – | – | – | – |
| PEG-Gly–Tyr–Kep–GlyOEt | not found to be a substrate | neither substrates nor inhibitors; also recorded: Neither | – | – | – | – | – | – | – | – |
| PEG-Gly–Tyr–Pro–GlyOEt | – | Substrate | 360 min⁻¹ | 0.58 ± 0.03 mM | 360 ± 7 min⁻¹ | 10 ± 0.6 10^3 M^−1s^−1 | 3 fold | 100% | – | – |
| PEG-Gly–Tyr–Thp–GlyOEt | – | Substrate | – | 6.4 ± 1.4 mM | 470 ± 59 min⁻¹ | 1.2 ± 0.3 10^3 M^−1s^−1 | – | 6% | 12% | – |
| PEG-Gly–Tyr–flp–GlyOEt | No product formation was detected | Substrate | 250 min⁻¹ | 1.6 ± 0.3 mM | 250 ± 21 min⁻¹ | 2.7 ± 0.5 10^3 M^−1s^−1 | – | 26% | 27% | – |
| polyproline | – | – | – | – | – | – | – | – | – | competitive inhibitor |
